Experimental data as given in ChEMBL document CHEMBL1140069, “In vitro antifungal activity of polyfunctionalized 2-(hetero)arylquinolines prepared through imino Diels-Alder reactions” (2008).
Values after ≈ are worked out from the molar mass of the structure shown.

How the values were obtained:
Assay type in all cases: functional
Cryptococcus neoformans [1] = assay: Antimicrobial activity against Cryptococcus neoformans IM 972751 isolate at 12.5 ug/ml after 48 hrs
Procedure, shortened: (§1)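 Clinical Cryptococcus isolates kept on Sabouraud-dextrose agar slopes; inoculum 1–5 × 10³ CFU/mL. Quinoline DMSO stocks were diluted in RPMI-1640 to final 100–6.25 µg/mL, with DMSO ≤2%. An equal volume of inoculum was added (200 µL per well). Run in triplicate.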

[2] = system: Trichophyton mentagrophytes; assay: Antifungal activity against Trichophyton mentagrophytes ATCC 9972 after 48 hrs by broth microdilution technique; details: ATCC 9972, 48 h
Procedure, shortened: (§2)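 CLSI broth microdilution: M-27 A2 for yeasts and M-38 A for filamentous fungi. Medium is RPMI-1640 buffered to pH 7.0 with MOPS. Compound is diluted twofold from 250 to 0.98, final DMSO ≤2%. Inoculum is 1–5 × 10³ CFU/mL. Plates are incubated at 35 °C in a moist, dark chamber and read visually at 48 h. MIC100 is the lowest concentration giving total growth inhibition versus drug-free control.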

Cryptococcus neoformans [3] = assay: Antimicrobial activity against Cryptococcus neoformans IM 031706 isolate at 50 ug/ml after 48 hrs
Procedure, shortened: (§3)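 Percent growth inhibition in 96-well microplates. Compound stocks in DMSO (≤2%) were diluted in RPMI-1640 to final 100–6.25 µg/mL, and 100 µL inoculum was added (final 200 µL). Controls were a growth well (inoculum with matching DMSO, no compound) and a sterility well (no inoculum). Inhibition was calculated against growth and sterility wells.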

Cryptococcus neoformans [4] = assay: Antimicrobial activity against Cryptococcus neoformans IM 983036 isolate at 100 ug/ml after 48 hrs; procedure, shortened: as §1
Cryptococcus neoformans [5] = assay: Antimicrobial activity against Cryptococcus neoformans IM 00319 isolate at 100 ug/ml after 48 hrs; procedure, shortened: as §3
Cryptococcus neoformans [6] = assay: Antimicrobial activity against Cryptococcus neoformans IM 031706 isolate at 100 ug/ml after 48 hrs; procedure, shortened: as §3
Cryptococcus neoformans [7] = assay: Antimicrobial activity against Cryptococcus neoformans IM 972751 isolate at 25 ug/ml after 48 hrs; procedure, shortened: as §1
Cryptococcus neoformans [8] = assay: Antimicrobial activity against Cryptococcus neoformans IM 031631 isolate at 12.5 ug/ml after 48 hrs; procedure, shortened: as §3
Cryptococcus neoformans [9] = assay: Antimicrobial activity against Cryptococcus neoformans IM 052470 isolate at 50 ug/ml after 48 hrs; procedure, shortened: as §3
Cryptococcus neoformans [10] = assay: Antimicrobial activity against Cryptococcus neoformans IM 031706 isolate at 25 ug/ml after 48 hrs; procedure, shortened: as §3
Cryptococcus neoformans [11] = assay: Antimicrobial activity against Cryptococcus neoformans IM 972724 isolate at 25 ug/ml after 48 hrs; procedure, shortened: as §1
Cryptococcus neoformans [12] = assay: Antimicrobial activity against Cryptococcus neoformans IM 052470 isolate at 100 ug/ml after 48 hrs; procedure, shortened: as §3
Cryptococcus neoformans [13] = assay: Antimicrobial activity against Cryptococcus neoformans IM 031631 isolate at 100 ug/ml after 48 hrs; procedure, shortened: as §3
Cryptococcus neoformans [14] = assay: Antimicrobial activity against Cryptococcus neoformans IM 972724 isolate at 6.25 ug/ml after 48 hrs; procedure, shortened: as §1
Cryptococcus neoformans [15] = assay: Antimicrobial activity against Cryptococcus neoformans IM 983036 isolate at 50 ug/ml after 48 hrs; procedure, shortened: as §1
Candida albicans [16] = assay: Antimicrobial activity against Candida albicans ATCC 10231 at 25 ug/ml after 24 hrs; details: ATCC 10231, 24 h
Procedure, shortened: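 Growth-inhibition microplate test. Strains are grown on Sabouraud-chloramphenicol agar for 48 h at 30 °C, and inoculum is added to RPMI-1640 containing compound at a final 100–6.25, with DMSO ≤2%. Each strain has a growth control (same DMSO, no compound) and a sterility control.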

Cryptococcus neoformans [17] = assay: Antimicrobial activity against Cryptococcus neoformans IM 983036 isolate at 25 ug/ml after 48 hrs; procedure, shortened: as §1
Cryptococcus neoformans [18] = assay: Antimicrobial activity against Cryptococcus neoformans IM 961951 isolate at 50 ug/ml after 48 hrs; procedure, shortened: as §1
Cryptococcus neoformans [19] = assay: Antimicrobial activity against Cryptococcus neoformans IM 972751 isolate at 100 ug/ml after 48 hrs; procedure, shortened: as §1
Aspergillus fumigatus = assay: Antifungal activity against Aspergillus fumigatus ATTC 26934 after 48 hrs by broth microdilution technique; procedure, shortened: as §2
Saccharomyces cerevisiae = assay: Antifungal activity against Saccharomyces cerevisiae ATCC 9763 after 48 hrs by broth microdilution technique; details: ATCC 9763, 48 h; procedure, shortened: as §2
Nannizzia gypsea = assay: Antifungal activity against Microsporum gypseum C115 after 48 hrs by broth microdilution technique; procedure, shortened: as §2
Cryptococcus neoformans [20] = assay: Antifungal activity against Cryptococcus neoformans ATCC 32264 after 48 hrs by broth microdilution technique; details: ATCC 32264, 48 h; procedure, shortened: as §2
Cryptococcus neoformans [21] = assay: Antimicrobial activity against Cryptococcus neoformans IM 042074 isolate at 100 ug/ml after 48 hrs; procedure, shortened: as §3
Cryptococcus neoformans [22] = assay: Antimicrobial activity against Cryptococcus neoformans IM 031631 isolate at 50 ug/ml after 48 hrs; procedure, shortened: as §3
Aspergillus flavus = assay: Antifungal activity against Aspergillus flavus ATCC 9170 after 48 hrs by broth microdilution technique; details: ATCC 9170, 48 h; procedure, shortened: as §2
Cryptococcus neoformans [23] = assay: Antimicrobial activity against Cryptococcus neoformans IM 983040 isolate at 12.5 ug/ml after 48 hrs; procedure, shortened: as §1
Cryptococcus neoformans [24] = assay: Antimicrobial activity against Cryptococcus neoformans IM 052470 isolate at 12.5 ug/ml after 48 hrs; procedure, shortened: as §3
Aspergillus niger = assay: Antifungal activity against Aspergillus niger ATCC 9029 after 48 hrs by broth microdilution technique; details: ATCC 9029, 48 h; procedure, shortened: as §2
Cryptococcus neoformans [25] = assay: Antimicrobial activity against Cryptococcus neoformans IM 972724 isolate at 12.5 ug/ml after 48 hrs; procedure, shortened: as §1
Cryptococcus neoformans [26] = assay: Antimicrobial activity against Cryptococcus neoformans IM 042074 isolate at 25 ug/ml after 48 hrs; procedure, shortened: as §3
Cryptococcus neoformans [27] = assay: Antimicrobial activity against Cryptococcus neoformans IM 031706 isolate at 12.5 ug/ml after 48 hrs; procedure, shortened: as §3
Trichophyton rubrum = assay: Antifungal activity against Trichophyton rubrum C110 after 48 hrs by broth microdilution technique; details: read-out: MIC; procedure, shortened: as §2
Cryptococcus neoformans [28] = assay: Antimicrobial activity against Cryptococcus neoformans IM 052470 isolate at 6.25 ug/ml after 48 hrs; procedure, shortened: as §3
Cryptococcus neoformans [29] = assay: Antimicrobial activity against Cryptococcus neoformans IM 00319 isolate at 12.5 ug/ml after 48 hrs; procedure, shortened: as §3
Cryptococcus neoformans [30] = assay: Antimicrobial activity against Cryptococcus neoformans IM 972751 isolate at 50 ug/ml after 48 hrs; procedure, shortened: as §1
Cryptococcus neoformans [31] = assay: Antimicrobial activity against Cryptococcus neoformans ATCC 32264 at 50 ug/ml after 48 hrs; details: ATCC 32264, 48 h; procedure, shortened: as §3
Cryptococcus neoformans [32] = assay: Antimicrobial activity against Cryptococcus neoformans IM 00319 isolate at 25 ug/ml after 48 hrs; procedure, shortened: as §3
Candida albicans [33] = assay: Antifungal activity against Candida albicans ATCC 10231 after 48 hrs by broth microdilution technique; details: ATCC 10231, 48 h; procedure, shortened: as §2
Cryptococcus neoformans [34] = assay: Antimicrobial activity against Cryptococcus neoformans IM 031706 isolate at 6.25 ug/ml after 48 hrs; procedure, shortened: as §3
Cryptococcus neoformans [35] = assay: Antimicrobial activity against Cryptococcus neoformans IM 972724 isolate at 50 ug/ml after 48 hrs; procedure, shortened: as §1
Cryptococcus neoformans [36] = assay: Antimicrobial activity against Cryptococcus neoformans IM 961951 isolate at 12.5 ug/ml after 48 hrs; procedure, shortened: as §3

Cc1cc(-c2ccncc2)nc2ccccc12
inhibition at 12.5 µg/mL (Cryptococcus neoformans [1]): 0% | MIC [2]: 25 µg/mL (≈ 113 µM) | inhibition at 50 µg/mL (Cryptococcus neoformans [3]): 69% | inhibition at 100 µg/mL (Cryptococcus neoformans [4]): 79% | inhibition at 100 µg/mL (Cryptococcus neoformans [5]): 92% | inhibition at 100 µg/mL (Cryptococcus neoformans [6]): 100% | inhibition at 25 µg/mL (Cryptococcus neoformans [7]): 9% | inhibition at 12.5 µg/mL (Cryptococcus neoformans [8]): 36% | inhibition at 50 µg/mL (Cryptococcus neoformans [9]): 75% | inhibition at 25 µg/mL (Cryptococcus neoformans [10]): 57% | inhibition at 25 µg/mL (Cryptococcus neoformans [11]): 8% | inhibition at 100 µg/mL (Cryptococcus neoformans [12]): 99% | inhibition at 100 µg/mL (Cryptococcus neoformans [13]): 100% | inhibition at 6.25 µg/mL (Cryptococcus neoformans [14]): 0% | inhibition at 50 µg/mL (Cryptococcus neoformans [15]): 69% | inhibition at 25 µg/mL (Candida albicans [16]): 63% | inhibition at 25 µg/mL (Cryptococcus neoformans [17]): 45% | inhibition at 50 µg/mL (Cryptococcus neoformans [18]): 89% | inhibition at 100 µg/mL (Cryptococcus neoformans [19]): 98% | MIC (Aspergillus fumigatus): 50 µg/mL (≈ 227 µM) | MIC (Saccharomyces cerevisiae): 50 µg/mL (≈ 227 µM) | MIC (Nannizzia gypsea): 25 µg/mL (≈ 113 µM) | MIC (Cryptococcus neoformans [20]): 25 µg/mL (≈ 113 µM) | inhibition at 100 µg/mL (Cryptococcus neoformans [21]): 92% | inhibition at 50 µg/mL (Cryptococcus neoformans [22]): 75% | MIC (Aspergillus flavus): 100 µg/mL (≈ 454 µM) | inhibition at 12.5 µg/mL (Cryptococcus neoformans [23]): 0% | inhibition at 12.5 µg/mL (Cryptococcus neoformans [24]): 24% | MIC (Aspergillus niger): 200 µg/mL (≈ 908 µM) | inhibition at 12.5 µg/mL (Cryptococcus neoformans [25]): 0% | inhibition at 25 µg/mL (Cryptococcus neoformans [26]): 87% | inhibition at 12.5 µg/mL (Cryptococcus neoformans [27]): 41% | MIC (Trichophyton rubrum): 25 µg/mL (≈ 113 µM) | inhibition at 6.25 µg/mL (Cryptococcus neoformans [28]): 0% | inhibition at 12.5 µg/mL (Cryptococcus neoformans [29]): 32% | inhibition at 50 µg/mL (Cryptococcus neoformans [30]): 20% | inhibition at 50 µg/mL (Cryptococcus neoformans [31]): 100% | inhibition at 25 µg/mL (Cryptococcus neoformans [32]): 52% | MIC (Candida albicans [33]): 100 µg/mL (≈ 454 µM) | inhibition at 6.25 µg/mL (Cryptococcus neoformans [34]): 21% | inhibition at 50 µg/mL (Cryptococcus neoformans [35]): 23% | inhibition at 12.5 µg/mL (Cryptococcus neoformans [36]): 34%

c1ccc(-c2ccc3ccccc3n2)cc1 [2-PHENYLQUINOLINE]
inhibition at 12.5 µg/mL (Cryptococcus neoformans [1]): 0% | MIC [2]: 25 µg/mL (≈ 122 µM) | inhibition at 50 µg/mL (Cryptococcus neoformans [3]): 46% | inhibition at 100 µg/mL (Cryptococcus neoformans [4]): 32% | inhibition at 100 µg/mL (Cryptococcus neoformans [5]): 47% | inhibition at 100 µg/mL (Cryptococcus neoformans [6]): 67% | inhibition at 25 µg/mL (Cryptococcus neoformans [7]): 22% | inhibition at 12.5 µg/mL (Cryptococcus neoformans [8]): 5% | inhibition at 50 µg/mL (Cryptococcus neoformans [9]): 76% | inhibition at 25 µg/mL (Cryptococcus neoformans [10]): 17% | inhibition at 25 µg/mL (Cryptococcus neoformans [11]): 35% | inhibition at 100 µg/mL (Cryptococcus neoformans [12]): 88% | inhibition at 100 µg/mL (Cryptococcus neoformans [13]): 74% | inhibition at 6.25 µg/mL (Cryptococcus neoformans [14]): 0% | inhibition at 50 µg/mL (Cryptococcus neoformans [15]): 12% | inhibition at 25 µg/mL (Candida albicans [16]): 0% | inhibition at 25 µg/mL (Cryptococcus neoformans [17]): 0% | inhibition at 50 µg/mL (Cryptococcus neoformans [18]): 32% | inhibition at 100 µg/mL (Cryptococcus neoformans [19]): 83% | MIC (Aspergillus fumigatus): > 250 µg/mL | MIC (Saccharomyces cerevisiae): 125 µg/mL (≈ 609 µM) | MIC (Nannizzia gypsea): 16 µg/mL (≈ 77.9 µM) | MIC (Cryptococcus neoformans [20]): 31.2 µg/mL (≈ 152 µM) | inhibition at 100 µg/mL (Cryptococcus neoformans [21]): 84% | inhibition at 50 µg/mL (Cryptococcus neoformans [22]): 34% | MIC (Aspergillus flavus): > 250 µg/mL | inhibition at 12.5 µg/mL (Cryptococcus neoformans [23]): 4% | inhibition at 12.5 µg/mL (Cryptococcus neoformans [24]): 21% | MIC (Aspergillus niger): > 250 µg/mL | inhibition at 12.5 µg/mL (Cryptococcus neoformans [25]): 13% | inhibition at 25 µg/mL (Cryptococcus neoformans [26]): 33% | inhibition at 12.5 µg/mL (Cryptococcus neoformans [27]): 0% | MIC (Trichophyton rubrum): 25 µg/mL (≈ 122 µM) | inhibition at 6.25 µg/mL (Cryptococcus neoformans [28]): 0% | inhibition at 12.5 µg/mL (Cryptococcus neoformans [29]): 0% | inhibition at 50 µg/mL (Cryptococcus neoformans [30]): 54% | inhibition at 50 µg/mL (Cryptococcus neoformans [31]): 100% | inhibition at 25 µg/mL (Cryptococcus neoformans [32]): 14% | MIC (Candida albicans [33]): 250 µg/mL (≈ 1220 µM) | inhibition at 6.25 µg/mL (Cryptococcus neoformans [34]): 0% | inhibition at 50 µg/mL (Cryptococcus neoformans [35]): 87% | inhibition at 12.5 µg/mL (Cryptococcus neoformans [36]): 0%
